# Source: ChEMBL document CHEMBL1649503, “Alkoxyalkyl esters of 9-(s)-(3-hydroxy-2-phosphonomethoxypropyl) adenine are potent and selective inhibitors of hepatitis B virus (HBV) replication in vitro and in HBV transgenic mice in vivo” (Antimicrob Agents Chemother, 2009)
# Experiments:
# [1] = Selectivity index, ratio of CC50 for human HepG2(2.2.15) cells to EC50 for HBV infected in human HepG2(2.2.15) cells
# In short: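 Ratio from two 2.2.15 readouts after nine daily doses in RPMI/2% FBS. Extracellular HBV DNA was measured by quantitative blot hybridization and cytotoxicity by neutral red uptake (three cultures per concentration), both 24 h after the final dose.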
# [2] = test system: HepG2; assay: Drug metabolism in human HepG2 cells assessed as unidentified metabolite uptake at 10 uM after 48 hrs; type: ADME, cell-based; conditions: hepg2, 48 h
# [3] = test system: HepG2; assay: Drug metabolism in human HepG2 cells assessed as HPMPA uptake at 10 uM after 24 hrs; type: ADME, cell-based; conditions: hepg2, 24 h
# In short: (§1)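 Nearly confluent HepG2 flasks got 14C-labeled drug (final 10 µM, 50 mCi/mmol) for 24 h. Cells were washed with cold PBS, lysed in water by two freeze-thaw cycles and sonication, then extracted with cold TCA (8% final) and centrifuged at 4°C. Supernatant was counted and analyzed by SAX ion-exchange HPLC, with metabolites assigned by retention versus reference standards.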
# [4] = test system: HepG2; assay: Drug metabolism in human HepG2 cells assessed as HPMPAp uptake at 10 uM after 24 hrs; type: ADME, cell-based; conditions: hepg2, 24 h; in short: as §1
# [5] = test system: HepG2; assay: Drug metabolism in human HepG2 cells assessed as HPMPAp uptake at 10 uM after 48 hrs; type: ADME, cell-based; conditions: hepg2, 48 h
# [6] = Tmax in Swiss-Webster mouse kidney at 10 mg/kg, po after 24 hrs; type: ADME, organism-based; set-up: dose 10 mg/kg, route oral
# In short: (§2)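 Female Swiss-Webster mice (about 25 g) each got a single 10 mg/kg dose of the 14C-labeled (8-14C) ester (50 mCi/mmol) in 0.7% saline, by oral gavage or ip injection. Blood was taken at 1, 3, 6, 12 and 24 h, and liver, spleen, kidney, lung, heart and brain were excised, washed and weighed. Radioactivity was measured by scintillation counting as µM plasma equivalents or nmol/g tissue, mean of three per time point.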
# [7] = Tmax in Swiss-Webster mouse lung at 10 mg/kg, po after 24 hrs; type: ADME, organism-based; set-up: dose 10 mg/kg, route oral
# In short: (§3)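 Female Swiss-Webster mice (about 25 g) got one 10 mg/kg dose of the 8-14C-labeled ester (50 mCi/mmol) in 0.7% saline, by oral gavage or intraperitoneal injection. Blood was taken at 1, 3, 6, 12 and 24 h. Liver, spleen, kidney, lung, heart and brain were excised, washed and weighed. Drug plus metabolites were measured by liquid scintillation as µM plasma equivalents or nmol/g tissue. Each time point is the mean of three replicates.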
# [8] = test system: Spleen; assay: Cmax in Swiss-Webster mouse spleen assessed per gram of tissue at 10 mg/kg, po after 24 hrs; type: ADME, organism-based; set-up: dose 10 mg/kg, route oral; conditions: in vivo; in short: as §2
# [9] = test system: Heart; assay: Cmax in Swiss-Webster mouse heart assessed per gram of tissue at 10 mg/kg, po after 24 hrs; type: ADME, organism-based; set-up: dose 10 mg/kg, route oral; conditions: in vivo; in short: as §2
# [10] = test system: Lung; assay: AUC in Swiss-Webster mouse lung assessed per gram of tissue at 10 mg/kg, po after 24 hrs; type: ADME, organism-based; set-up: time < 24 hr, dose 10 mg/kg, route oral; conditions: in vivo; in short: as §2
# [11] = test system: Brain; assay: AUC in Swiss-Webster mouse brain assessed per gram of tissue at 10 mg/kg, po after 24 hrs; type: ADME, organism-based; set-up: time < 24 hr, dose 10 mg/kg, route oral; conditions: in vivo; in short: as §2
# [12] = Tmax in Swiss-Webster mouse spleen at 10 mg/kg, ip after 24 hrs; type: ADME, organism-based; set-up: dose 10 mg/kg, route intraperitoneal; in short: as §3
# [13] = Tmax in Swiss-Webster mouse heart at 10 mg/kg, ip after 24 hrs; type: ADME, organism-based; set-up: dose 10 mg/kg, route intraperitoneal; in short: as §2
# [14] = Tmax in Swiss-Webster mouse brain at 10 mg/kg, ip after 24 hrs; type: ADME, organism-based; set-up: dose 10 mg/kg, route intraperitoneal; in short: as §2
# [15] = test system: Liver; assay: Cmax in Swiss-Webster mouse liver assessed per gram of tissue at 10 mg/kg, ip after 24 hrs; type: ADME, organism-based; set-up: dose 10 mg/kg, route intraperitoneal; conditions: in vivo; in short: as §2
# [16] = test system: Kidney; assay: Cmax in Swiss-Webster mouse kidney assessed per gram of tissue at 10 mg/kg, ip after 24 hrs; type: ADME, organism-based; set-up: dose 10 mg/kg, route intraperitoneal; conditions: in vivo; in short: as §2
# [17] = test system: Lung; assay: Cmax in Swiss-Webster mouse lung assessed per gram of tissue at 10 mg/kg, ip after 24 hrs; type: ADME, organism-based; set-up: dose 10 mg/kg, route intraperitoneal; conditions: in vivo; in short: as §2
# [18] = test system: Liver; assay: AUC in Swiss-Webster mouse liver assessed per gram of tissue at 10 mg/kg, ip after 24 hrs; type: ADME, organism-based; set-up: time < 24 hr, dose 10 mg/kg, route intraperitoneal; conditions: in vivo; in short: as §2
# [19] = test system: Lung; assay: AUC in Swiss-Webster mouse lung assessed per gram of tissue at 10 mg/kg, ip after 24 hrs; type: ADME, organism-based; set-up: time < 24 hr, dose 10 mg/kg, route intraperitoneal; conditions: in vivo; in short: as §2
# [20] = test system: Brain; assay: AUC in Swiss-Webster mouse brain assessed per gram of tissue at 10 mg/kg, ip after 24 hrs; type: ADME, organism-based; set-up: time < 24 hr, dose 10 mg/kg, route intraperitoneal; conditions: in vivo; in short: as §2
# [21] = Oral bioavailability in Swiss-Webster mouse at 10 mg/kg after 24 hrs; type: ADME, organism-based; conditions: in vivo
# In short: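 Same single 10 mg/kg 14C-labeled dose (50 mCi/mmol, 0.7% saline) given to female Swiss-Webster mice orally or ip. Plasma sampled 1–24 h and counted by liquid scintillation. Relative oral bioavailability came from AUCs of drug plus metabolites, computed as printed: […].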
# [22] = test system: Mus musculus; assay: Toxicity in transgenic mouse at 10 mg/kg, po assessed as mortality after 7 days; type: organism-based; set-up: dose 10 mg/kg, route oral; conditions: in vivo, 168 h
# [23] = test system: Mus musculus; assay: Toxicity in transgenic mouse at 30 to 100 mg/kg, po assessed as morbidity after 7 days; type: organism-based; set-up: dose 30-100 mg/kg, route oral; conditions: in vivo, 168 h
# [24] = test system: Hepatitis B virus; assay: Antiviral activity against HBV infected in transgenic mouse assessed as decrease in liver viral DNA level at 4 mg/kg, po administered daily for 14 days measured post last dose; type: functional
# In short: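 Homozygous male and female HBV transgenic mice (founder 1.3.32; 22.2 ± 2.8 g) received drug in distilled water by oral gavage, 0.1 ml/10 g, at 7 µmol/kg (4 mg/kg) daily for 14 days. About 0.1 g liver was lysed at necropsy, and DNA was extracted with phenol-chloroform. HBV DNA was measured by qPCR normalized to GAPDH, using duplicate CTs against a dilution standard curve, in relative units/µg cell DNA.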
# [25] = test system: Hepatitis B virus; assay: Antiviral activity against HBV harboring RNA polymerase M204V mutant gene infected in human HuH7 cells assessed as decrease in viral transient transfection after 5 days; conditions: Huh-7, 5 days
# [26] = test system: Hepatitis B virus; assay: Antiviral activity against HBV harboring RNA polymerase L180M/M204V mutant gene infected in human HuH7 cells assessed as decrease in viral transient transfection after 5 days; conditions: Huh-7, 5 days
smiles,measurement,setting,value
CCCCCCCCCCCCCCCCOCCCOP(=O)(O)CO[C@H](CO)Cn1cnc2c(N)ncnc21,Selectivity Index,[1],>483
same,Drug uptake,[2],402 pmol
same,Drug uptake,[3],1007 pmol
same,Drug uptake,[4],255 pmol
same,Drug uptake,[5],344 pmol
same,Tmax,[6],3 h
same,Tmax,[7],3 h
same,Cmax,[8],0.22 nmol/g
same,Cmax,[9],0.2 nmol/g
same,AUC,[10],12.8 nmol·h/g
same,AUC,[11],0.68 nmol·h/g
same,Tmax,[12],1 h
same,Tmax,[13],1 h
same,Tmax,[14],1 h
same,Cmax,[15],131.5 nmol/g
same,Cmax,[16],22.9 nmol/g
same,Cmax,[17],2.84 nmol/g
same,AUC,[18],545.1 nmol·h/g
same,AUC,[19],21.5 nmol·h/g
same,AUC,[20],0.98 nmol·h/g
same,bioavailability,[21],64%
same,Activity,[22],Non-toxic
same,Activity,[23],Toxic
same,ED50,"[24]; Hepatitis B virus, Liver, 336 h",0.096 µmol/kg
same,ED90,[24]; dose 4 mg/kg,2.97 µmol/kg
same,EC50,[25],900 nM
same,EC90,[25],3200 nM
same,EC50,[26],700 nM
same,EC90,[26],2800 nM
